Measurements from ChEMBL document CHEMBL3393046, “Conformationally-locked N-glycosides: exploiting long-range non-glycone interactions in the design of pharmacological chaperones for Gaucher disease” (Eur J Med Chem, 2015).
Calls of active or inactive are those of the source. The rule behind the calls is not given here.

Experiments:
Prunus dulcis = assay: Inhibition of almonds beta-glucosidase at 2 mM incubated for 10 to 30 mins using p-nitrophenyl beta-D-glycopyranoside substrate by spectrophotometry
Summary of the method: (§1)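 Reaction started by adding enzyme to substrate, without or with various inhibitor concentrations, in phosphate or phosphate-citrate buffer (α/β-mannosidase, amyloglucosidase) at each enzyme's optimal pH. Incubation 10–30 min at 37 °C (55 °C for amyloglucosidase), timed for 10–20% conversion. Stopped with 1 M Na₂CO₃, or for trehalase by heating then GLC-Trinder. Absorbance 405 nm (trehalase 492 nm). Approximate Ki from fixed substrate near Km.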

[1] = molecular target: Lysosomal alpha-glucosidase (Homo sapiens) (UniProt P10253); assay: Inhibition of alpha-glucosidase (unknown origin) by spectrophotometry
Penicillium decumbens = assay: Inhibition of Penicillium decumbens naringinase at 2 mM incubated for 10 to 30 mins using substrate by spectrophotometry; summary of the method: as §1
Saccharomyces cerevisiae = assay: Inhibition of yeast isomaltase at 2 mM incubated for 10 to 30 mins by spectrophotometry; summary of the method: as §1
Helix pomatia = assay: Inhibition of Helix pomatia beta-mannosidase at 2 mM incubated for 10 to 30 mins using substrate by spectrophotometry; summary of the method: as §1
Saccharomyces bayanus = assay: Inhibition of yeast alpha-glucosidase at 2 mM incubated for 10 to 30 mins using p-nitrophenyl alpha-D-glycopyranoside substrate by spectrophotometry; summary of the method: as §1
[2] = molecular target: T1, Lysosomal acid glucosylceramidase (Homo sapiens, UniProt P04062); assay: Inhibition of human beta-glucocerebrosidase at pH 5.0 by spectrophotometry
T1 sequence (P04062 whole entry): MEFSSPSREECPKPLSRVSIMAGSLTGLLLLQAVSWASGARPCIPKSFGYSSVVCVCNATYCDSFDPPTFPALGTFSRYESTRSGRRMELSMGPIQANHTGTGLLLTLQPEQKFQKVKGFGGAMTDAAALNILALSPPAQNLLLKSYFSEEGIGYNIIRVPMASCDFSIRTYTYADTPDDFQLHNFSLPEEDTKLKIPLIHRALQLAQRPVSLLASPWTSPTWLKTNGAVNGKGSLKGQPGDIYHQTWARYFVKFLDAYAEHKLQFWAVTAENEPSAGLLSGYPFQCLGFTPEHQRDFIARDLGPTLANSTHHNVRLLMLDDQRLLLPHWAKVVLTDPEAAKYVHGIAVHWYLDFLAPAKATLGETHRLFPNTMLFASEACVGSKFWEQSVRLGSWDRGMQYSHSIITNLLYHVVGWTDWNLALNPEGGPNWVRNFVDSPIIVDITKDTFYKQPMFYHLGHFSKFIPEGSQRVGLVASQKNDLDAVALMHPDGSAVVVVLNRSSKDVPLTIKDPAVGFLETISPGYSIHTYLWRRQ

[3] = molecular target: T1, Lysosomal acid glucosylceramidase; assay: Inhibition of human beta-glucocerebrosidase at pH 7.0 by spectrophotometry
Aspergillus niger = assay: Inhibition of Aspergillus niger amyloglucosidase at 2 mM incubated for 10 to 30 mins by spectrophotometry; summary of the method: as §1
[4] = molecular target: T2, Uncharacterized protein (Sus scrofa) (UniProt I3LIR5); assay: Inhibition of pig kidney trehalase at 2 mM incubated for 10 to 30 mins using alpha,alpha'-trehalose substrate by spectrophotometry; summary of the method: as §1
T2 sequence (whole entry): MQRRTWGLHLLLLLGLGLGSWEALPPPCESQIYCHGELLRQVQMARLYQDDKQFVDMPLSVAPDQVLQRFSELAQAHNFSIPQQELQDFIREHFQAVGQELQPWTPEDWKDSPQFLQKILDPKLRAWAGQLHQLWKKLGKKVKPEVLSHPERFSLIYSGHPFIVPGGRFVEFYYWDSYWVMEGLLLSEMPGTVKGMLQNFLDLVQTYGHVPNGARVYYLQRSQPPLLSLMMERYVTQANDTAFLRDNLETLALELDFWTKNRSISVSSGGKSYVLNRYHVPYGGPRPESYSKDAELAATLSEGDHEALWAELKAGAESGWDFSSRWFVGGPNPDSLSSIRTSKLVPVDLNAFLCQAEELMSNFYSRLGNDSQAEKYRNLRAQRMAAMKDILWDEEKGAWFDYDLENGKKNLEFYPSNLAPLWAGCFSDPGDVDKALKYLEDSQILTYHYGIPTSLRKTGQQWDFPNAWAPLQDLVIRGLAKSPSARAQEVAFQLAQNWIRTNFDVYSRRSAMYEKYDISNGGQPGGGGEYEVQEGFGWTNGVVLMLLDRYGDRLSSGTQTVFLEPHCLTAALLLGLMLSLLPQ

[5] = molecular target: T3, Alpha-mannosidase (Canavalia ensiformis) (UniProt C0HJB3); assay: Inhibition of jack bean alpha-mannosidase at 2 mM incubated for 10 to 30 mins by spectrophotometry; summary of the method: as §1
T3 sequence (whole entry): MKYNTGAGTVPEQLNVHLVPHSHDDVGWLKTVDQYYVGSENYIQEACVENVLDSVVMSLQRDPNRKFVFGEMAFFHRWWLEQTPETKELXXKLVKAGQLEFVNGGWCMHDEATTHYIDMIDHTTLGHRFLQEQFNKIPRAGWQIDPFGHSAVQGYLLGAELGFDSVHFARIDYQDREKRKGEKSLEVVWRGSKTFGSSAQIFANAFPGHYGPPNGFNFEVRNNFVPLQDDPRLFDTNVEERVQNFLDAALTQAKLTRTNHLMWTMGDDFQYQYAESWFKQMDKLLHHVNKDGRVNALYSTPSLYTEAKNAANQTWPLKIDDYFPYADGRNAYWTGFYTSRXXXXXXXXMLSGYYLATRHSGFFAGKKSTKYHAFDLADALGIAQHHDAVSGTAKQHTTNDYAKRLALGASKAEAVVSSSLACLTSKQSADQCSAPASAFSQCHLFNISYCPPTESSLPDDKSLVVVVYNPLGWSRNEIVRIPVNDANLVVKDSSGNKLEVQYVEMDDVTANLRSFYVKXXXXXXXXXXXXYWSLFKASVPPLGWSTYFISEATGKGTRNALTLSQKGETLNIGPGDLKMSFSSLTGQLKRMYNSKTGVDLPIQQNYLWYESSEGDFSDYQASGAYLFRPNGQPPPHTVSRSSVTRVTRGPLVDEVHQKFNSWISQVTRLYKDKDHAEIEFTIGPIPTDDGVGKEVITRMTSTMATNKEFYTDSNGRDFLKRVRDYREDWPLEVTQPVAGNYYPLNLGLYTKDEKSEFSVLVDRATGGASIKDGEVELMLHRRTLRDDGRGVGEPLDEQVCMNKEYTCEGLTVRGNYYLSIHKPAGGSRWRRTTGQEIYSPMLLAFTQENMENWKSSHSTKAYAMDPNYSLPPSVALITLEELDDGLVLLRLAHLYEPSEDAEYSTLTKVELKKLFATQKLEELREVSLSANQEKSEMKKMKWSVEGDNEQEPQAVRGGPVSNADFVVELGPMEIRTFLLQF

inhibition (Prunus dulcis) | inhibition [1] | inhibition (Penicillium decumbens) | inhibition (Saccharomyces cerevisiae) | inhibition (Helix pomatia) | inhibition (Saccharomyces bayanus) | IC50 ([2]; read-out: IC50) | IC50 ([3]; read-out: IC50) | inhibition (Aspergillus niger) | inhibition [4] | inhibition [5] | IC50 [2] | IC50 [3] | SMILES
inactive | inactive | inactive | inactive | inactive | inactive | 300 µM | 33 µM | inactive | inactive | inactive | – | – | COC(=O)CCCCCCCCCCCCCCCSC1=N[C@H]2O[C@H](CO)[C@@H](O)[C@H](O)[C@H]2O1
inactive | inactive | inactive | inactive | inactive | inactive | 27 µM | 3.9 µM | inactive | inactive | inactive | – | – | OC[C@H]1O[C@@H]2N=C(SCCCCCCCCCCCCCCCCF)O[C@@H]2[C@@H](O)[C@@H]1O
inactive | inactive | inactive | inactive | inactive | inactive | – | – | inactive | inactive | inactive | Not Active | Not Active | OCCCCCCCCCCCCCCCCSC1=N[C@H]2O[C@H](CO)[C@H](O)[C@H](O)[C@H]2O1
inactive | inactive | inactive | inactive | inactive | inactive | – | – | inactive | inactive | inactive | Not Active | Not Active | OC[C@H]1O[C@@H]2N=C(SCCCCCCCCCCCCCCCCSC3=N[C@H]4O[C@H](CO)[C@@H](O)[C@H](O)[C@H]4O3)O[C@@H]2[C@@H](O)[C@@H]1O
